Compound activity: PubChem, several laboratories
m-calpain inh = inhibitors of pig calpain II; purified calpain II, fluorogenic peptide substrate, 30 min; inhibition, % at 16 µM; 0.37% of 220,000 active; AID 1236;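 active = inhibition above about 50%, limit read from the data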
PMI activator = phosphomannose isomerase (human) activation. 0.005% of 190,000 active. purified human PMI, coupled resazurin fluorescence, 20 min; active compounds read high; 1 = vehicle control, 0 substrate-free wells. activation factor at 20 µM. P34949. AID 1214;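 active = activation factor of 2 or more at 20 µM, relative to plate controls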
Target sequence (P34949 whole entry, looked up): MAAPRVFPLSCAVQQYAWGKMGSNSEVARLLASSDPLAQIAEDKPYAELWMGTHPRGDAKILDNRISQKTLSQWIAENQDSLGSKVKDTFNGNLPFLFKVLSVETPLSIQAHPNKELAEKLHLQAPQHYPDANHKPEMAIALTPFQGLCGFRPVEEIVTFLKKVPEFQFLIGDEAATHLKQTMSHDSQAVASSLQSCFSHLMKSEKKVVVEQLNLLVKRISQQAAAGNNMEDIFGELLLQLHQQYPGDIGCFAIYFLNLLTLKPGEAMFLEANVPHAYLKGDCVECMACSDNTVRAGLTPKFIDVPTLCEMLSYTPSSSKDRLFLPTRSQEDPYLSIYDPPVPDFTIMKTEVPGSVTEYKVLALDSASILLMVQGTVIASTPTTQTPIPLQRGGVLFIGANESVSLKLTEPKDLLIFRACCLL
WT yeast gro inh = growth inhibition of WT yeast, mitochondrial fusion screen. AID 1362. inhibition, % at 10 µM. mitochondrial fusion phenotypic screen, WT strain. 2.1% of 190,000 active; in the data active = inhibition above about 58%; tested in S. cerevisiae
L major viab = reduces viability of Leishmania major promastigotes; inhibition, % at 10 µM; AID 1063; 9% of 200,000 active; resazurin fluorescence viability; in the data active = inhibition above about 50%;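 note: promastigotes grown with compound for 44 hours at 28 °C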
Rad51 HR inh = Rad51 (human) homologous recombination inhibition | Q06609 | hRad51 DNA strand exchange, fluorescence dequenching | inhibition, % at 10 µM | 0.085% of 200,000 active | AID 1385;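 active = inhibition above 40% at the single screening dose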;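 note: 0% = DMSO control wells and 100% = blanks with heterologous ssDNA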
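material = hRad51 filaments on single-stranded DNA | reagent = Donor/quencher-labelled 47-bp dsDNA substrate | compound = 10 µM final, single point | schedule = strand-exchange reaction 15 min at room temperature | measured by = fluorescein emission 520 nm, excitation 485 nm | read-out basis = % inhibition versus plate control and blank means | benchmarks = plate controls and plate blanks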
PMI act satM6P = increases human PMI activity with near-saturating mannose 6-phosphate; P34949; coupled PMI enzyme assay, resazurin fluorescence, 20 min; active compounds read high; 1 = untreated enzyme, 0 = substrate-free blank; activation factor at 20 µM; 0.34% of 190,000 active;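 active = activation factor of 2 or more at 20 µM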
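Technique: Diaphorase-driven resazurin-to-resorufin fluorescence, excitation 544, emission 590 nm | Assay system: Human PMI in coupled enzyme assay | Times: Enzyme reaction with compound 20 min at room temperature | Medium: HEPES-buffered pH 7.4 with magnesium and detergent | Reagent: Mannose-6-phosphate 1.0 mM (near-saturating) plus 0.22 mM NADP+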
* marks the source's active call; other numbers are inactive results; i = inactive; . = no result given. Compounds with a hit are over-represented: about 9.8% of the library has one in this group of screens.

SMILES	m-calpain inh	PMI activator	WT yeast gro inh	L major viab	Rad51 HR inh	PMI act satM6P
COCCNC(=O)c1c(N)n(CCC2=CCCCC2)c2nc3ccccc3nc12	i	1.1	2	100*	-17	1.3
CC(=O)N1CCN(S(=O)(=O)c2ccc(C)cc2)C1c1ccc(N(C)C)cc1 (stereo not drawn)	-44	1	1	2	2	1
CCOC(=O)c1c(NC(=O)CSc2nc3ccccc3c(=O)n2-c2ccc(F)cc2)sc(C(C)=O)c1C	-23	1	-22	17	-16	1
CCCCCCCN1C2=NCCCN2c2ccccc21	2	1	32	70*	.	1
CCOC(=O)C1=C(CC)Nc2ccccc2N=C1NC(=O)Nc1ccc(Cl)c(Cl)c1	9	0.9	7	97*	3	1
CCOc1nc(OCC)c2cnn(C)c2n1	1	.	.	.	13	.
c1ccc(-c2ccc(-n3ccnc3)cc2)cc1	6	1	-28	5	7	1
Cc1ccc(/C=C/C2=NN(Cc3ccccc3)C(=O)CC2)cc1	12	0.9	-41	-3	-1	0.9
CCCC(=O)OCC(=O)c1[nH]c(C)c(C(C)=O)c1C	12	1.1	2	-1	12	0.8
CC(C)(C)C(=O)NC1(C(F)(F)F)NC(=O)N(c2ccccc2F)C1=O (stereo not drawn)	-19	.	.	.	.	.
CC(NC(=O)c1ccccc1)c1ccc(Br)cc1 (stereo not drawn)	21	1	-16	55*	21	1
Cc1cc(C)nc(NS(=O)(=O)c2ccc(NC(=O)c3cc(-c4ccccc4)nc4ccccc34)cc2)n1	-2	0.8	-4	67*	2	0.9
CCN(c1ccccc1)S(=O)(=O)c1ccc(C(=O)NCC(c2cccs2)N(C)C)cc1 (stereo not drawn)	-5	1	-23	90*	33	1
CC(C)n1nnnc1-c1ccc(Cl)cc1	-34	1.1	-8	-5	-5	1.1
Cc1nc(N2CCCCC2C)c2c(C)c(C(=O)Nc3cccc(C(F)(F)F)c3)sc2n1 (stereo not drawn)	-57	0.9	68*	67*	3	0.9
CC(C)NCC(O)Cn1c2c(c3ccccc31)CCc1c-2cnn1-c1ccccc1 (stereo not drawn)	-492	0.9	11	100*	25	0.8
CN1CCN(C(=S)Nc2cc([N+](=O)[O-])ccc2Cl)CC1	3	1	5	66*	3	0.8
CSc1n[nH]c(/N=C/c2oc(O)c3ccccc23)n1	10	1.6	2	-9	-3	1.6
CCCCOc1ccc(C(=O)N/C(=C\c2cccc([N+](=O)[O-])c2)C(=O)OCCC)cc1	14	0.9	22	-4	.	1
NS(=O)(=O)c1ccc(NC(=S)NCc2ccc(Cl)cc2)cc1	56*	0.4	13	2	-17	0.8
COc1ccccc1N(C)S(=O)(=O)c1ccc(C(=O)OCC(=O)NCc2cccs2)cc1	45	.	.	.	28	.
N#C/C(C(N)=O)=c1/ccc2c(c1)N1C3=C(CCCC3)CC3CCCCC31N=2 (stereo not drawn)	8	0.7	30	74*	-27	0.7
Cc1ccc(C2N=C(N)Nc3nc(=O)c4ccccc4n32)cc1 (stereo not drawn)	-77	.	.	.	-16	.
O=C(O)COc1ccccc1/C=N/NC(=O)CN1CCN(Cc2ccc(Cl)cc2)CC1	-19	.	.	.	-2	.
S=C(NCCC(c1ccccc1)c1ccccc1)Nc1cccc(Cl)c1	-5	0.9	80*	59*	-13	1
N/C(=N\OC(=O)N1CCOCC1)c1ccc(Br)cc1	1	0.8	-5	27	21	0.8
CCC(=O)Nc1ccc(C(=O)CSc2nnc(-c3ccc(NS(C)(=O)=O)cc3)n2C)cc1OC	-12	0.9	-4	-5	6	0.9
CCN(CC)S(=O)(=O)c1ccc(N2CCOCC2)c(NC(=O)CC23CC4CC(CC(Br)(C4)C2)C3)c1	20	0.9	-4	51*	9	1
COCCn1nnnc1C(c1ccc(OC)c(OC)c1)N1CCN(c2nc3ccccc3s2)CC1 (stereo not drawn)	.	0.9	.	83*	6	1
COc1ccccc1NC(=O)CN1CCN(CC(=O)Nc2ccc(OCc3ccccc3)cc2)CC1	-27	1	66*	17	-1	0.9
